Results published in article PMC4576993 (Leukemia, 2011).
Several values for one entry are separate records, joined by “and”; a condition that tells them apart may be missing. Identical values can stand only once. Entries after “also recorded” stand apart in the source; their conditions may differ.

Experiments:
[1] = rat tissue distribution studies; no reference given; cited from earlier work
bone marrow = settings: at its MTD, normal mouse model; cited from earlier work
[2] = Plasma vosaroxin pharmacokinetics in patients; format: in vivo, human; settings: for half-life: T1/2, mean
[3] = non-clinical toxicology studies; no reference given; cited from earlier work
[4] = patients with solid tumors, up to 75 mg/m^2/28-day cycle; cited from earlier work
[5] = test system: relapsed or refractory leukemia; test: Clinical response; format: in vivo, human
Method in brief: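 Dosing was a ~10 min IV infusion, either weekly (days 1, 8, 15; 18–90 mg/m2) or twice weekly (days 1, 4, 8, 11; 9–50 mg/m2), in 28-day cycles, up to 4(+2) cycles. Marrow aspirate or biopsy and peripheral blood were taken at each cycle end (~day 28). Response followed IWG criteria: MLFS was marrow blasts <5%; CR added no circulating blasts, no extramedullary disease, neutrophils >1×10^9/l and platelets ≥100×109/l; CRp was CR with incomplete platelet recovery.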

[6] = test system: phosphorylated H2AX (γH2AX) in peripheral blood blasts; test: γH2AX in patient peripheral blood blasts by flow cytometry; format: in vivo, human
Method in brief: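 Peripheral blood blasts from 10 weekly-schedule patients were sampled on days 1 and 8, predose and 2 h postdose. Ficoll-enriched cells were fixed in 70% ethanol at 4 °C and stained in TBS/4% FBS/0.1% Triton X-100. Primary was anti-phospho-Ser139 H2AX or IgG1 isotype (1:500, 2 h), then Alexa488 anti-mouse (1:200, 1 h) with 5 μg/ml RNase, then 2% formaldehyde. Flow cytometry used […]. %γH2AX-positive was set against isotype overlays.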

[7] = Renal excretion of vosaroxin and metabolites in urine, 24 h after first dose; format: in vivo, human; settings: 24 h after first dose, 18 and 27 mg/m^2 weekly, eight patients
p53 = settings: cited from earlier work
MV4-11 AML cell line = settings: in vitro; cited from earlier work

CN[C@H]1CN(c2ccc3c(=O)c(C(=O)O)cn(-c4nccs4)c3n2)C[C@@H]1OC [vosaroxin, (+)-1,4-dihydro-7-(trans-3-methoxy-4-methylamino-1-pyrrolidinyl)-4-oxo-1-(2-thiazolyl)-1,8-naphthyridine-3-carboxylic acid]
Concentration in bone marrow relative to blood [1]: ~ 30 fold
Bone marrow ablation compared with cytarabine (bone marrow): ablated bone marrow more potently than cytarabine
Differences in clearance based on age, sex, body weight or body surface area ([2]; age overall and <65 versus ≥65 years): No significant differences in clearance
Average total body clearance ([2]; all patients): 2 l/h/m^2
Induction or inhibition of vosaroxin metabolism after repeated doses ([2]; clearance compared weekly vs days 1, 4, 8 and 11): No induction or inhibition of vosaroxin metabolism was evident
Plasma exposure (AUC) versus dose ([2]; dose range 9–90 mg/m^2): dose proportional; also recorded: increased proportionally with an increase in dose
AUC(0-t) ([2]; human, plasma, intravenous, 72 mg/m2): 32500 ng·h/mL
AUC(0-inf) ([2]; human, plasma, intravenous, 72 mg/m2, AUCinf, mean, weekly, Day 1, 72 mg/m^2, N 11, cycle 1): 39400 ng·h/mL
clearance ([2]; human, plasma, intravenous, 72 mg/m2, CL, mean, weekly, Day 1, 72 mg/m^2, N 11, cycle 1): 69.3 mL/min
MRT ([2]; human, plasma, intravenous, 72 mg/m2, MRT, mean, weekly, Day 1, 72 mg/m^2, N 11, cycle 1): 33.9 h
Vd ([2]; human, plasma, intravenous, 72 mg/m2, Vss, mean, weekly, Day 1, 72 mg/m^2, N 11, cycle 1): 130 L
Cmax ([2]; human, plasma, intravenous, 72 mg/m^2): 1920 ng/mL
AUC(0-inf) ([2]; human, plasma, intravenous, AUCinf, mean, twice weekly, Day 1, 9–50 mg/m^2, N 31, cycle 1): 14200 ng·h/mL
AUC(0-inf) ([2]; human, plasma, intravenous, AUCinf, mean, twice weekly, Day 8, 9–50 mg/m^2, N 29, cycle 1): 15600 ng·h/mL
AUC(0-inf) ([2]; human, plasma, intravenous, AUCinf, mean, twice weekly, Day 11, 9–50 mg/m^2, N 28, cycle 1): 16000 ng·h/mL
clearance ([2]; human, plasma, intravenous, Average total body clearance, all patients): 66.7 mL/min
clearance ([2]; human, plasma, intravenous, CL, mean, twice weekly, Day 1, 9–50 mg/m^2, N 31, cycle 1): 72.8 mL/min
clearance ([2]; human, plasma, intravenous, CL, mean, twice weekly, Day 8, 9–50 mg/m^2, N 29, cycle 1): 75.7 mL/min
clearance ([2]; human, plasma, intravenous, CL, mean, twice weekly, Day 11, 9–50 mg/m^2, N 28, cycle 1): 75.3 mL/min
clearance ([2]; human, plasma, intravenous, CL, mean, weekly, Day 1, 18–90 mg/m^2, N 41, cycle 1): 65.3 mL/min
MRT ([2]; human, plasma, intravenous, MRT, mean, twice weekly, Day 1, 9–50 mg/m^2, N 31, cycle 1): 33.9 h
MRT ([2]; human, plasma, intravenous, MRT, mean, twice weekly, Day 8, 9–50 mg/m^2, N 29, cycle 1): 28.6 h
MRT ([2]; human, plasma, intravenous, MRT, mean, twice weekly, Day 11, 9–50 mg/m^2, N 28, cycle 1): 30.8 h
half-life ([2]; human, plasma, intravenous, twice weekly, Day 1, 9–50 mg/m^2, N 31, cycle 1): 1590 min
half-life ([2]; human, plasma, intravenous, twice weekly, Day 4, 9–50 mg/m^2, N 30, cycle 1): 1690 min
Vd ([2]; human, plasma, intravenous, Vss, mean, twice weekly, Day 1, 9–50 mg/m^2, N 31, cycle 1): 142 L
Vd ([2]; human, plasma, intravenous, Vss, mean, twice weekly, Day 8, 9–50 mg/m^2, N 29, cycle 1): 126 L
Vd ([2]; human, plasma, intravenous, Vss, mean, twice weekly, Day 11, 9–50 mg/m^2, N 28, cycle 1): 136 L
Drug accumulation (AUC72 ratio) day 11/day 1 ([2]; twice-weekly schedule, repeated doses, n=28, P<0.05): 1.2
Drug accumulation (AUC72 ratio) day 4/day 1 ([2]; twice-weekly schedule, repeated doses, n=29, P<0.05): 1.2
Primary adverse effects [3]: myelosuppression and gastrointestinal toxicity
Primary DLT [4]: myelosuppression
Median time to morphologic leukemia-free state after first dose ([5]; 16 patients): 32.5 days
Time to morphologic leukemia-free state after first dose, range ([5]; 16 patients): 21–51 days
Patients with response of CR or CRp ([5]; 73 treated patients, both schedules): Five
Additional patients with morphologic leukemia-free state (beyond CR/CRp) ([5]; both schedules): 11 patients
Duration of CR/CRp responses, range ([5]; five responding patients): 1.7–19.2 months
Median duration of CR/CRp responses ([5]; five responding patients): 3.1 months
Patients achieving morphologic leukemia-free state ([5]; once weekly with ≥50 mg/m^2): 12 patients
Patients achieving morphologic leukemia-free state ([5]; twice weekly with ≥30 mg/m^2): 4 patients
Time plasma concentration >1 μmol/l in the other two patients with CR or CRp ([5]; weekly time above threshold): 10 h and 16 h
Increase in γH2AX ([6]; day 1, 2 h postdose, patients with blasts ≥5%): 1.8 fold
Increase in γH2AX ([6]; day 1, 2 h postdose, patients with bone marrow blasts <5% after treatment): 2.6 fold
Increase in γH2AX ([6]; day 8, 2 h postdose, patients with blasts ≥5%): 1.7 fold
Increase in γH2AX ([6]; day 8, 2 h postdose, patients with bone marrow blasts <5% after treatment): 3.8 fold
Patients with increased γH2AX after the first dose ([6]; weekly schedule, 50 mg/m^2 or higher, 2 h postdose day 1): 7 of 10
Patients with γH2AX higher than at baseline before treatment on day 8 ([6]; weekly schedule, day 8 predose): 9 of 10
Average renal excretion of the total dose infused [7]: 2.35%
Dependence of activity on p53 (p53): independent of p53
Half-maximal (50%) inhibitory concentration (IC50) (MV4-11 AML cell line): 40.1 ng/mL
IC90 (MV4-11 AML cell line): 1000 nM
